# Bioassay records deposited in PubChem BioAssay by Broad Institute.
# Shown are actives, neighbours in structure and some others; about 5.8% of the full set was active somewhere.
# T cruzi growth – T. cruzi proliferation inhibition | T. cruzi beta-gal in NIH3T3, GalScreen luminescence, 90 h | inhibition, % at 8.34 µM | actives 5.9% (n = 77,000);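 active means mean inhibition above about 93%, with at least 55% of replicates each passing it, limit read from the data, passing the limit was not always enough; inconclusive means only one of those two conditions holds; inactive means neither condition holds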
# KDM4C inh – blocks human GASC-1 (KDM4C) demethylase activity. Q9H3R0. AID 720574. actives 0.15% (n = 96,000). GST-KDM4C 2-372, H3K9me3 peptide, LANCE TR-FRET. inhibition, % at 12.5 µM;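 active means mean replicate inhibition above about 25%, with at least 55% of replicates also reaching it, limit read from the data, passing the limit was not always enough; inconclusive means only one of those two conditions met; inactive means neither condition met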
# Target sequence (Q9H3R0 2-372 limits assumed): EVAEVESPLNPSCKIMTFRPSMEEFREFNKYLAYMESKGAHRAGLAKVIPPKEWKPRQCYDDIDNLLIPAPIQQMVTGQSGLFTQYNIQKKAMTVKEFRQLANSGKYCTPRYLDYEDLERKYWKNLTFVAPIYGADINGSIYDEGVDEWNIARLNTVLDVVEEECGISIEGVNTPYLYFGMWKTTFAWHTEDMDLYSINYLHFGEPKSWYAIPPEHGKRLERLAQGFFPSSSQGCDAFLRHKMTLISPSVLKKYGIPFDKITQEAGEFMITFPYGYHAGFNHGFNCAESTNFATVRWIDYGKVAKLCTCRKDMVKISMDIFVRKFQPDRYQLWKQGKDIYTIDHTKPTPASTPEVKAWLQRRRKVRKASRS
#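 reagent = H3K9me3 peptide substrate, Fe(II), 2-oxoglutarate | system = GST-tagged GASC-1 (JMJD2C) catalytic fragment, aa 2-372 | amount = enzyme final amount 10 nM | read-out = Fall in 671/618 emission ratio as inhibition | medium = HEPES buffer, pH 7.5, plus ascorbate | schedule = 30 min reaction, 60 min detection, RT | measured by = LANCE TR-FRET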
# Pf Dd2 inh – blocks growth of Plasmodium falciparum Dd2 parasites; P. falciparum Dd2 growth, SYBR Green, 72 h; active compounds read low; activity change, % at 10 µM; actives 2.3% (n = 94,000); AID 1159554; in the data active means activity change below about -80%; inconclusive means no clear call, values can overlap the other calls
# IDH1 R132H inh – IDH1 R132H (human) inhibition | O75874 | IDH1 R132H reductase, diaphorase/resazurin fluorescence, 60 min | AID 624101 | inhibition, % at 10 µM | actives 0.18% (n = 70,000); in the data active means inhibition above about 34%; inconclusive means no clear call, values can overlap the other calls; inactive means below about 11%;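 further: 0% = DMSO and 100% = no enzyme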
# * = called active by the depositor; ? = inconclusive; . = no result given; ! = not active in a repeat.
SMILES,T cruzi growth,KDM4C inh,Pf Dd2 inh,IDH1 R132H inh
C[C@@H]1CCCCO[C@@H](CN(C)Cc2ccc3c(c2)OCO3)[C@H](C)CN([C@@H](C)CO)C(=O)c2cc(N(C)C)ccc2O1,102*!,.,25,.
O=C(CSc1nnnn1-c1ccccc1)Nc1cc(Cl)ccc1O,.,.,.,0
COc1ccc(S(=O)(=O)Nc2ccc3c(c2)C(=O)N([C@@H](C)CO)C[C@H](C)[C@@H](CN(C)C(=O)c2ccccc2)OCCCC[C@@H](C)O3)cc1,5,-1,-89*,2
COc1ccccc1-c1cccc(-c2nc(C(=O)Nc3nccs3)cc3c2[C@H](CCO)N(C(=O)CC2CC2)C3)c1,.,6,-86*,.
COCC(=O)N1CC2(C1)CN(Cc1ccccc1F)[C@H](CO)c1[nH]c3cc(OC)ccc3c12,.,-1,-88*,.
Cc1ccc(N(C(C)C(=O)Nc2ccccc2F)S(C)(=O)=O)cc1 (stereo not given),.,.,.,0
CC1CCc2c(sc3nc(SCC(=O)NCC4CCCO4)n(-c4ccccc4)c(=O)c23)C1 (stereo not given),.,.,.,0
N#C[C@H]1[C@@H](c2ccc(-c3cccc(F)c3)cc2)[C@H](CO)N1C(=O)NC1CCCC1,93,-1,20,.
CC(Sc1ncn[nH]1)C(=O)Nc1ccc(Cl)cc1 (stereo not given),.,.,.,0
C[C@@H]1CN([C@@H](C)CO)C(=O)c2cccc(NC(=O)CCCCCC(=O)Nc3ccccc3N)c2O[C@@H]1CN(C)Cc1ccc(Oc2ccccc2)cc1,.,-1,-91*,.
C[C@@H]1CN([C@@H](C)CO)C(=O)c2cc(NC(=O)c3ccncc3)ccc2O[C@@H](C)CCCCO[C@@H]1CN(C)C(=O)Nc1cccc2ccccc12,53,3,-84*,-1
COc1ccc(S(=O)(=O)N(C)C[C@@H]2OCCCC[C@H](C)Oc3ccc(NC(=O)C4CCCCC4)cc3C(=O)N([C@@H](C)CO)C[C@H]2C)cc1,81,0,-78,.
COc1ccc(CN(C)C[C@@H]2Oc3ccc(NC(=O)Nc4ccccc4)cc3C(=O)N([C@@H](C)CO)C[C@@H]2C)cc1,15,0,13,0
CC1(C)Cc2c(sc3nc(SCC(=O)c4ccccc4)nc(N)c23)CS1,.,.,.,0
Cc1ncsc1CCSc1nc2ccccc2c(=O)n1-c1ccccc1,.,.,.,1
C[C@H]1CN([C@@H](C)CO)C(=O)c2c(c3ccccc3n2C)-c2ccccc2CO[C@H]1CN(C)S(=O)(=O)c1ccc(Cl)cc1,73,0,-86*,-2
COc1ccc(OC(=O)N(C)C[C@H]2OCc3cn(nn3)CCCC(=O)N([C@H](C)CO)C[C@H]2C)cc1,22,1,2,0
O=C(Cc1cccnc1)N1CC[C@H]2[C@H](CO)Nc3ccc(C#Cc4cccc(F)c4)cc3[C@H]21,.,1,-84*,.
Cc1ccc(S(=O)(=O)N(C)C[C@@H]2Oc3c(NC(=O)CCCCCC(=O)Nc4ccccc4N)cccc3C(=O)N([C@@H](C)CO)C[C@H]2C)cc1,.,1,-88*,2
C[C@@H]1CN([C@H](C)CO)C(=O)c2cc(NC(=O)C3CCCCC3)ccc2O[C@@H]1CN(C)Cc1ccc(C(=O)Nc2ccccc2N)cc1,48,-1,-83*,.
COc1cccc(C#Cc2cnc3c(c2)C(=O)N([C@H](C)CO)C[C@H](C)[C@H](CN(C)C(=O)C2CCOCC2)O3)c1,.,5,-13,1
Cc1ccc(S(=O)(=O)N(C)C[C@H]2OCc3ccccc3-c3c(n(C)c4ccccc34)C(=O)N([C@@H](C)CO)C[C@@H]2C)cc1,55,-4,-92*,.
Cc1ccc(S(=O)(=O)N(C)C[C@H]2OCCCC[C@H](C)Oc3ccc(NS(=O)(=O)c4ccccc4)cc3C(=O)N([C@H](C)CO)C[C@H]2C)cc1,?,-2,-80,.
COc1ccc([N+](=O)[O-])cc1NC(=O)CN(c1ccc(Cl)cc1C)S(C)(=O)=O,.,.,.,0
CCc1nc(N2[C@H](C#N)[C@H](c3ccccc3-c3ccccc3F)[C@H]2CO)sc1C,.,-4,-86*,.
SMILES,T cruzi growth,KDM4C inh,Pf Dd2 inh,IDH1 R132H inh
CCOC(=O)Cc1[nH]nc2c1C(C(C)C)C(C#N)=C(N)O2 (stereo not given),.,.,.,0
O=C(C[C@@H]1CC[C@@H]2[C@H](COC[C@H](O)CN2S(=O)(=O)c2ccccc2)O1)NCc1ccc(-c2ccccc2)cc1,52,-1,-41,.
C[C@@H]1CN([C@H](C)CO)C(=O)c2cc(NC(=O)Nc3ccc(F)cc3)ccc2O[C@@H](C)CCCCO[C@H]1CN(C)Cc1ccc(C(F)(F)F)cc1,94,-2,-82*,.
C[C@H]1CN([C@@H](C)CO)S(=O)(=O)c2ccc(C#CCN(C)C)cc2O[C@H]1CN(C)Cc1cccnc1,86,2,-5,7
O=C(c1cccc(F)c1)N1CC[C@H]2[C@H](CO)Nc3ccc(C#Cc4cccc(F)c4)cc3[C@H]21,.,-7,-84*,.
COc1cccc(NC(=O)N(C)C[C@H]2OCc3ccccc3-c3c(n(C)c4ccccc34)C(=O)N([C@@H](C)CO)C[C@@H]2C)c1,20,-1,-85*,.
COc1ccc(S(=O)(=O)N(C)C[C@H]2OCCCC[C@H](C)Oc3ccc(NC(=O)Nc4ccccc4)cc3C(=O)N([C@H](C)CO)C[C@@H]2C)cc1,53,-1,-38,0
Cc1ccccc1S(=O)(=O)N1CCCCN2[C@@H](CO)[C@@H](c3ccc(-c4cccc(F)c4)cc3)[C@@H]2C1,55,-5,-76,.
COc1ccc2c3c(n(C)c2c1)[C@@H](CO)N(CC1CCOCC1)CC31CCN(C(=O)Nc2ccccc2)CC1,.,0,-83*,.
C[C@H](CO)N1C[C@H](C)[C@@H](CN(C)Cc2ccccc2)OCCCC[C@H](C)Oc2ccc(NS(=O)(=O)c3ccc(Cl)cc3)cc2C1=O,68,-1,20,.
COc1ccc(S(=O)(=O)Nc2cccc3c2O[C@H](CN(C)Cc2ccc(C(=O)O)cc2)[C@@H](C)CN([C@H](C)CO)C3=O)cc1,-18,0,10,1
COc1ccc(S(=O)(=O)N(C)C[C@@H]2OCCCC[C@H](C)Oc3ccc(NC(=O)Nc4ccc(C(F)(F)F)cc4)cc3C(=O)N([C@H](C)CO)C[C@H]2C)cc1,79,.,-83*,.
COc1ccc(C#Cc2cccc(-c3nc(C(=O)O)cc4c3[C@H](CCO)N(S(=O)C(C)(C)C)C4)c2)cc1OC (stereo not given in full),60,13,.,.
C[C@@H]1CCCCO[C@H](CN(C)C(=O)Nc2ccc(F)cc2)[C@@H](C)CN([C@@H](C)CO)C(=O)c2cc(NS(=O)(=O)c3ccc(Cl)cc3)ccc2O1,.,0,-87*,.
COc1ccc(CN(C)C[C@H]2OCCCC[C@H](C)Oc3ccc(NC(=O)Nc4ccc(F)cc4)cc3C(=O)N([C@H](C)CO)C[C@H]2C)cc1,69,-3,-81*,2
COc1ccc(-c2cc(C(F)F)n3ncc(C(=O)N(C)Cc4cnn(C)c4C)c3n2)cc1,.,.,.,0
OC[C@@H]1[C@@H](c2ccccc2)C2(CN(Cc3ccc4c(c3)OCO4)C2)N1Cc1ccccc1,.,13,-93*,.
